Reference: ChEMBL document CHEMBL2069216, “Discovery of novel 2-aminopyridine-3-carboxamides as c-Met kinase inhibitors” (Bioorg Med Chem, 2012)
Active and inactive are the calls of the source. The rule behind the calls is not given here.

Assays:
[1] = Antiproliferative activity against human EBC1 cells expressing elevated levels of constitutively active c-Met after 72 hrs by SRB assay; type: functional, cell-based; settings: EBC-1, 72 h
Summary of the method: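 Cells seeded in 96-well plates, exposed the next day to a range of compound concentrations and cultured 72 h. Fixed with cold 10% TCA at 4 °C for 1 h, stained with 0.4% SRB in 1% acetic acid at room temperature, washed with 1% acetic acid, dye solubilized in 10 mM Tris base. OD read at 515 nm.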

[2] = biological target: T1, Hepatocyte growth factor receptor (Homo sapiens, UniProt P08581); assay: Inhibition of c-Met incubated for 60 mins at spectrophotometry
T1 sequence (P08581 whole entry): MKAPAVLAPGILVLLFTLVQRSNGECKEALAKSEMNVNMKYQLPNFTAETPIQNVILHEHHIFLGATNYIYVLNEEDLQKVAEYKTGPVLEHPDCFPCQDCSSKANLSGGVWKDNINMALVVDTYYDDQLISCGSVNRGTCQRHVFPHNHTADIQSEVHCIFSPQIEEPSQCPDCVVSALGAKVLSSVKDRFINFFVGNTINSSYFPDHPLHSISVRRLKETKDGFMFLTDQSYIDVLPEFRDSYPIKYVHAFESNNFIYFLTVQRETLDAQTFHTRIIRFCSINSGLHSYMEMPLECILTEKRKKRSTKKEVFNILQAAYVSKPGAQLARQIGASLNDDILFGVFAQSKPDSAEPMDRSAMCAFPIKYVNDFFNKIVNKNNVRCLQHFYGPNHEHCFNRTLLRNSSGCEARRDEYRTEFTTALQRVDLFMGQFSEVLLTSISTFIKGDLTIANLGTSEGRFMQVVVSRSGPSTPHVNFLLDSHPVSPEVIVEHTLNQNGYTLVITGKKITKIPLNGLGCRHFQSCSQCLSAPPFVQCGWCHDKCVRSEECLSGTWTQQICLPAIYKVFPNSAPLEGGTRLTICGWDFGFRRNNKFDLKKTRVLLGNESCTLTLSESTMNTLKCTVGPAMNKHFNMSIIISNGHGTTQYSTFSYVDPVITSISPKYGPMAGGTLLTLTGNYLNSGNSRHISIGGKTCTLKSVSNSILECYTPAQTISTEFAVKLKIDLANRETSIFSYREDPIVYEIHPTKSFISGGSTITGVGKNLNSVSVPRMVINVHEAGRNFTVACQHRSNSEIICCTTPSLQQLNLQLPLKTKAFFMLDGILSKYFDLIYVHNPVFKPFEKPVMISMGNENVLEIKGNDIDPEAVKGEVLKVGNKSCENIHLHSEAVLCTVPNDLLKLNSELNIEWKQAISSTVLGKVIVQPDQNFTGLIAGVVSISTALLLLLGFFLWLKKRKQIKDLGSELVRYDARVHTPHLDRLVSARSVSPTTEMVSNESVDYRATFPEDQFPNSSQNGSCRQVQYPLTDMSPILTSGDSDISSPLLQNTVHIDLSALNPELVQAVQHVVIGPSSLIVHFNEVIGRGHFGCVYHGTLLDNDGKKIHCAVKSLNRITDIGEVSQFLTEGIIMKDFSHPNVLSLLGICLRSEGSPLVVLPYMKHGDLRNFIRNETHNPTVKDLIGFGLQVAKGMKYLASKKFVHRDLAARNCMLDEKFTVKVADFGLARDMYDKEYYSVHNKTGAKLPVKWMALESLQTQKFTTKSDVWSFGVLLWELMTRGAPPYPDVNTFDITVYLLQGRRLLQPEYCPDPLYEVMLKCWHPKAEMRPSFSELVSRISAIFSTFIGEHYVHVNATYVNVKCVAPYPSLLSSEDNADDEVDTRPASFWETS

[3] = biological target: T1, Hepatocyte growth factor receptor; assay: Inhibition of c-Met at 10 uM incubated for 60 mins by spectrophotometry
Summary of the method: (§1)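 Compounds in 1% DMSO; reaction started by adding purified kinase, 60 min at 37 °C. PY99 antibody, then HRP anti-mouse IgG; o-phenylenediamine/H2O2 read at 490 nm. Inhibition % = [1-(A490/A490 control)]×100; IC50 from inhibition curves.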

[4] = biological target: T1, Hepatocyte growth factor receptor; assay: Inhibition of c-Met at 1 uM incubated for 60 mins by spectrophotometry; summary of the method: as §1
[5] = biological target: T1, Hepatocyte growth factor receptor; assay: Inhibition of c-Met-mediated AKT phosphorylation in human EBC1 cells at 0.1 to 10 uM incubated for 4 hrs by Western blot; type: cell-based
Summary of the method: (§2)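 EBC-1 cells grown to exponential phase and treated with compound for 4 h at 37 °C. Lysed in 1× SDS sample buffer, resolved on 10% SDS-PAGE, transferred to nitrocellulose. Probed for phospho-c-Met/c-Met, phospho-ERK1/2/ERK1/2, phospho-AKT/AKT and GAPDH, then HRP anti-rabbit or anti-mouse IgG.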

[6] = biological target: T1, Hepatocyte growth factor receptor; assay: Inhibition of c-Met phosphorylation in human EBC1 cells incubated for 4 hrs by Western blot; type: cell-based; summary of the method: as §2
[7] = biological target: Vascular endothelial growth factor receptor 1 (Homo sapiens, UniProt P17948); assay: Inhibition of FLT1; summary of the method: as §1
Chain of Vascular endothelial growth factor receptor 1 (P17948 whole entry): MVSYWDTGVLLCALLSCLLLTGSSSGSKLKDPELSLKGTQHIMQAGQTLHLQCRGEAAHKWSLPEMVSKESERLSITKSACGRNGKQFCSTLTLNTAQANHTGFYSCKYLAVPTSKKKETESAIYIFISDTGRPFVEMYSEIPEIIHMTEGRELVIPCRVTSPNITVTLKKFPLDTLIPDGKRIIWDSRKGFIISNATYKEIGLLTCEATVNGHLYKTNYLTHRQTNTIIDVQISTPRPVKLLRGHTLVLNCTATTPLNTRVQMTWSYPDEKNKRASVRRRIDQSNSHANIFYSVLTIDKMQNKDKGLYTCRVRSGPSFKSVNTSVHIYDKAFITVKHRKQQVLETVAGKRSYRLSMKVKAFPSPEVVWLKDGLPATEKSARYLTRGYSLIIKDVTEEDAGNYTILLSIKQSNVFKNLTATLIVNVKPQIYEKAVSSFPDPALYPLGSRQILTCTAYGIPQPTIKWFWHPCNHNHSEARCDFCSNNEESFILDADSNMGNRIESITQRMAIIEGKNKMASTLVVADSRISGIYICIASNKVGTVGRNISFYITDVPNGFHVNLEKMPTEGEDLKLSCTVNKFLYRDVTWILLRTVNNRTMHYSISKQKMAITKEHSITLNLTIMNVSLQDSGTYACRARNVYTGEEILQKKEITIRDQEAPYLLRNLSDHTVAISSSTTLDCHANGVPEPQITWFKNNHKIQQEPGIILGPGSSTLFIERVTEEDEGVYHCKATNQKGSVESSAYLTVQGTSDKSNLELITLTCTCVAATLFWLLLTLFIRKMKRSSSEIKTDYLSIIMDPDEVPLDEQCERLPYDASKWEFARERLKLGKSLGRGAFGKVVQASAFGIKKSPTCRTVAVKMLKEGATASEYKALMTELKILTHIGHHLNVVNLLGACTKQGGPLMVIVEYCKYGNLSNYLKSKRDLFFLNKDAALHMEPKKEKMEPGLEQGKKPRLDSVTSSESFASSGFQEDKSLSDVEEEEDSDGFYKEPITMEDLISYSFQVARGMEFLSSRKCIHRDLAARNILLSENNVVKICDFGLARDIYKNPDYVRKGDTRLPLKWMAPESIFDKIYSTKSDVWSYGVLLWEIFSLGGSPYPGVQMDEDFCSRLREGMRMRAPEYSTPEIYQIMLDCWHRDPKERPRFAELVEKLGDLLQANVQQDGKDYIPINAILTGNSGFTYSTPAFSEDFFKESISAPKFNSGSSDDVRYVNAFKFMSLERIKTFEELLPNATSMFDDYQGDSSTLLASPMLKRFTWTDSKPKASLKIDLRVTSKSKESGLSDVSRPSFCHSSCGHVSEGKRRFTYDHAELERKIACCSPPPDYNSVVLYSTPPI

[8] = biological target: T1, Hepatocyte growth factor receptor; assay: Inhibition of c-Met-mediated ERK1/2 phosphorylation in human EBC1 cells at 0.1 to 10 uM incubated for 4 hrs by Western blot; type: cell-based; summary of the method: as §2
[9] = biological target: Platelet-derived growth factor receptor (Homo sapiens, UniProt P09619+P16234); assay: Inhibition of PDGFR; type: protein-complex assay; summary of the method: as §1
[10] = biological target: Vascular endothelial growth factor receptor 2 (Homo sapiens, UniProt P35968); assay: Inhibition of KDR; summary of the method: as §1
[11] = biological target: Macrophage-stimulating protein receptor (Homo sapiens, UniProt Q04912); assay: Inhibition of Ron; summary of the method: as §1
[12] = biological target: Receptor tyrosine-protein kinase erbB-2 (Homo sapiens, UniProt P04626); assay: Inhibition of ERBB2; summary of the method: as §1
[13] = biological target: Ephrin type-A receptor 2 (Homo sapiens, UniProt P29317); assay: Inhibition of EPHA2; summary of the method: as §1
Chain of Ephrin type-A receptor 2 (P29317 whole entry): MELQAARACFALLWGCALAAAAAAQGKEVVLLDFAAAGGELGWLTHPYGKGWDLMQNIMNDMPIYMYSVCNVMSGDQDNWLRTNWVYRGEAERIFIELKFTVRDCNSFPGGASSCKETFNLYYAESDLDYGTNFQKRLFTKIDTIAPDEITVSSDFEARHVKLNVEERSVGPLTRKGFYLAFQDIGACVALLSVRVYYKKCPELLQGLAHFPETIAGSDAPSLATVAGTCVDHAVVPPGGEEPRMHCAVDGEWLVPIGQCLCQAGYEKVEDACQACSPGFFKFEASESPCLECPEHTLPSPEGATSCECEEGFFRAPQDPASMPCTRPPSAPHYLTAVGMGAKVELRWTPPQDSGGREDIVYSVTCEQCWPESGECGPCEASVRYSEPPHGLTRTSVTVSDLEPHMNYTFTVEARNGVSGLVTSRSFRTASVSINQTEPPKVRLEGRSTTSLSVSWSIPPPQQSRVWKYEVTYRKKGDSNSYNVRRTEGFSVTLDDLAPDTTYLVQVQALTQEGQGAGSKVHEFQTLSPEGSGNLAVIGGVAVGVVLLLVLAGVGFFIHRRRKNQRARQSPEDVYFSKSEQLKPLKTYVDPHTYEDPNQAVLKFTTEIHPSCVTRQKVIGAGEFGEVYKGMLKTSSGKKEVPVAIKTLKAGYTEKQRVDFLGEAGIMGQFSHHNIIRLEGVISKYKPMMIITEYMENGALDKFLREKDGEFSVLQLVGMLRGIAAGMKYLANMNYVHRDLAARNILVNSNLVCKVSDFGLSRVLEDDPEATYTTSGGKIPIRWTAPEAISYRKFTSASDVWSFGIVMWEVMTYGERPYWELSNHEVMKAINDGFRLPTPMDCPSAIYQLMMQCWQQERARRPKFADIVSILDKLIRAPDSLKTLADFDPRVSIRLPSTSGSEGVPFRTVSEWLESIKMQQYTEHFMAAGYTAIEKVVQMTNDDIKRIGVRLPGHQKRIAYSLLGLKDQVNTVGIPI

[14] = biological target: T2, Tyrosine-protein kinase receptor UFO (Homo sapiens, UniProt P30530); assay: Inhibition of Axl; summary of the method: as §1
T2 sequence (P30530 whole entry): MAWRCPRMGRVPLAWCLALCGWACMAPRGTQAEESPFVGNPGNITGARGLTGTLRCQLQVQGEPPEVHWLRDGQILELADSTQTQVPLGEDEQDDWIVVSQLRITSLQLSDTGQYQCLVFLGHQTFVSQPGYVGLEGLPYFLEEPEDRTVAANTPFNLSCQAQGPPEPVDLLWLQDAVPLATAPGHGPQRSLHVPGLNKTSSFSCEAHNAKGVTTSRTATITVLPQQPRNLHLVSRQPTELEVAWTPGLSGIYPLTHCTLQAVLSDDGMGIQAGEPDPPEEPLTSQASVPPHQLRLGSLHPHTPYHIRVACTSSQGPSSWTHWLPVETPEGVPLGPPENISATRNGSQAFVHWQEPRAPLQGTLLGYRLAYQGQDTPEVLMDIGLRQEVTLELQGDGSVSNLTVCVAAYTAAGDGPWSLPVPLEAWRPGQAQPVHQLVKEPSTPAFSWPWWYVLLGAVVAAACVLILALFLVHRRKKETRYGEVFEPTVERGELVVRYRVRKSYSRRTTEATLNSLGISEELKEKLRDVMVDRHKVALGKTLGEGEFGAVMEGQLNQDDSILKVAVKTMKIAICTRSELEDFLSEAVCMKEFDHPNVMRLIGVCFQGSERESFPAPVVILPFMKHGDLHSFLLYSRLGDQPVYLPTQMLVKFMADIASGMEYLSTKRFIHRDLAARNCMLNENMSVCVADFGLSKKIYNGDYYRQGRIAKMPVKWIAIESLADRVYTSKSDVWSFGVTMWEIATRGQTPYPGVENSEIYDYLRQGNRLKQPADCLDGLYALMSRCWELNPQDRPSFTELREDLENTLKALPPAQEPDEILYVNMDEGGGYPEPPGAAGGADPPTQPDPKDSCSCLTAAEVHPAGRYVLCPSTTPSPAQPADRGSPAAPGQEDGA

[15] = biological target: Receptor tyrosine-protein kinase erbB-4 (Homo sapiens, UniProt Q15303); assay: Inhibition of ERBB4; summary of the method: as §1
[16] = biological target: Epidermal growth factor receptor (Homo sapiens, UniProt P00533); assay: Inhibition of EGFR; summary of the method: as §1
Chain of Epidermal growth factor receptor (P00533 whole entry): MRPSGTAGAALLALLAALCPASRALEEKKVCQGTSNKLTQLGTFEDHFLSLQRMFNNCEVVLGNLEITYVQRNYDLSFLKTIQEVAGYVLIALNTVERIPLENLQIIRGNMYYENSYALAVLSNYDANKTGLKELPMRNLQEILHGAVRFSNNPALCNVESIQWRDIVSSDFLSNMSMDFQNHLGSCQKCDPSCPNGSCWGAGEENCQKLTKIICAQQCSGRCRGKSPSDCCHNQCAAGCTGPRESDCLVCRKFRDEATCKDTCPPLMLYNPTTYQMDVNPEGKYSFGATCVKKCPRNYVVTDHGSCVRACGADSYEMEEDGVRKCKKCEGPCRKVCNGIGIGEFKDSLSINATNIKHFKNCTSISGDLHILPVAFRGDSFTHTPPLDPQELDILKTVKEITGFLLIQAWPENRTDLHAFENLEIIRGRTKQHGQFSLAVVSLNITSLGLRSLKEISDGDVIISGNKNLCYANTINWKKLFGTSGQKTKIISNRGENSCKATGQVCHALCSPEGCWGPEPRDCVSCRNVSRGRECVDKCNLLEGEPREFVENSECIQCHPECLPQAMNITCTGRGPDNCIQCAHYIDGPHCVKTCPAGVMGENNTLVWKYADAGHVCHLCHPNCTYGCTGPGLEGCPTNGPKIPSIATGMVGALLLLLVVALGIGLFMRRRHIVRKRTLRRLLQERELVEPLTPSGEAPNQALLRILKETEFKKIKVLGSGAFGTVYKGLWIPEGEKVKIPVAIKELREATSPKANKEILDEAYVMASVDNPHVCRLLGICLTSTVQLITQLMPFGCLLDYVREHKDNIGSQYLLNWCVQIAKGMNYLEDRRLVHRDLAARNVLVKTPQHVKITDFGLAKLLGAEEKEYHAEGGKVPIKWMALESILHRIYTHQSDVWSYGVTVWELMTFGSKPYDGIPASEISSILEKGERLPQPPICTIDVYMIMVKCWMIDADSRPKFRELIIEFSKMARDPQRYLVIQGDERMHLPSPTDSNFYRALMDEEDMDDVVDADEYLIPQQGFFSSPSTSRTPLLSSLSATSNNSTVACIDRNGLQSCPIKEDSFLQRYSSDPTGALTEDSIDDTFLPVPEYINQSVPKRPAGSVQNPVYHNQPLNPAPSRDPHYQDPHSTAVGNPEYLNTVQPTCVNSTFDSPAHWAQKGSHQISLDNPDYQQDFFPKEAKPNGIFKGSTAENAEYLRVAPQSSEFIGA

[17] = biological target: T3, Tyrosine-protein kinase receptor TYRO3 (Homo sapiens, UniProt Q06418); assay: Inhibition of TYRO3; summary of the method: as §1
T3 sequence (Q06418 whole entry): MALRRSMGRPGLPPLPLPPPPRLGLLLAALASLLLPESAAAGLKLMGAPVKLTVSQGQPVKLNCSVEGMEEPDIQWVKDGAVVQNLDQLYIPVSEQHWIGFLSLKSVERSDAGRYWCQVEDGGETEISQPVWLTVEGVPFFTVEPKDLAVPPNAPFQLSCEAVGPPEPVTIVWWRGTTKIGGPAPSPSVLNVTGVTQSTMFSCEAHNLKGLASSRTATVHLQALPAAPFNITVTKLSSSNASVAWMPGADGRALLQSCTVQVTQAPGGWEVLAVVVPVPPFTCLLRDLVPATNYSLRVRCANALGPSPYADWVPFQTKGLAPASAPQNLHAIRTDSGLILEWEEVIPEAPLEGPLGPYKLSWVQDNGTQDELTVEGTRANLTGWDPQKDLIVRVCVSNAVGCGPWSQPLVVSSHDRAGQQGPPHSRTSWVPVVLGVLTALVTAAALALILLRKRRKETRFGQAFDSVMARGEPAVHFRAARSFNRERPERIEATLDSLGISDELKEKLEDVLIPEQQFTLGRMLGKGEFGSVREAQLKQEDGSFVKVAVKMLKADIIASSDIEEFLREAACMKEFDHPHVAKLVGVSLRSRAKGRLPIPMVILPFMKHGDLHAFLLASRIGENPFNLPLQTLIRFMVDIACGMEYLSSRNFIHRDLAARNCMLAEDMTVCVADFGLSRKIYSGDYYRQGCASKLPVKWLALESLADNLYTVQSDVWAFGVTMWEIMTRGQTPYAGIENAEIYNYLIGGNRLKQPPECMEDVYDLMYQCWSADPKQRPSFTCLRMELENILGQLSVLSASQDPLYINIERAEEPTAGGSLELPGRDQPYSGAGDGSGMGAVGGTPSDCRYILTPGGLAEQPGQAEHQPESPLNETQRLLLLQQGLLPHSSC

[18] = biological target: T4, Tyrosine-protein kinase Mer (Homo sapiens, UniProt Q12866); assay: Inhibition of Mer; summary of the method: as §1
T4 sequence (Q12866 whole entry): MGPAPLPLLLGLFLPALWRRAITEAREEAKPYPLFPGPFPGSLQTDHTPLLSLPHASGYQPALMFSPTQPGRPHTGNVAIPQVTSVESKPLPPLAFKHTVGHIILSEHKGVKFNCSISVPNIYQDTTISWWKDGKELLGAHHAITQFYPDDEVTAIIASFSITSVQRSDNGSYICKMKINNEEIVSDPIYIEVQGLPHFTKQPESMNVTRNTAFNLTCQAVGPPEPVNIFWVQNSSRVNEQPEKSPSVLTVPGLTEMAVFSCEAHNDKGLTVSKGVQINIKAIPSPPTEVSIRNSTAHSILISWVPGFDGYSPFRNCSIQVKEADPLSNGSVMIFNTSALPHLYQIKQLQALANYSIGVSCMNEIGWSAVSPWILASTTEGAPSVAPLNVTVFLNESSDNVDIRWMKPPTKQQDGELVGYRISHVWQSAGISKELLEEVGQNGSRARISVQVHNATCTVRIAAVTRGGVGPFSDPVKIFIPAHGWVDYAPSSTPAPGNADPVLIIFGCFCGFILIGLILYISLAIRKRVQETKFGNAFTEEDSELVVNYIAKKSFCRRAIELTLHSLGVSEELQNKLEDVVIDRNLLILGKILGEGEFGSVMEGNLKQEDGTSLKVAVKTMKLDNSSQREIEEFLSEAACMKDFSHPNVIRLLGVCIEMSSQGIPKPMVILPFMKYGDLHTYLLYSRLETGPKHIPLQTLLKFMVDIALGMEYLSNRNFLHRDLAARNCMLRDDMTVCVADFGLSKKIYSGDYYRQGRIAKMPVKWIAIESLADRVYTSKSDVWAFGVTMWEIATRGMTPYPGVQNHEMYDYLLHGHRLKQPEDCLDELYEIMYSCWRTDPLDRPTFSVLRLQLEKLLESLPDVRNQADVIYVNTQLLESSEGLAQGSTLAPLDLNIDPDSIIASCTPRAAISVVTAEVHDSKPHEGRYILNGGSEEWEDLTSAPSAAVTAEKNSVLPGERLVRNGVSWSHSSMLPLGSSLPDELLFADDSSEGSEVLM

[19] = biological target: Fibroblast growth factor receptor 1 (Homo sapiens, UniProt P11362); assay: Inhibition of FGFR1; summary of the method: as §1
[20] = biological target: Tyrosine-protein kinase ABL1 (Homo sapiens, UniProt P00519); assay: Inhibition of ABL; summary of the method: as §1

## CC(NC(=O)c1cc(-c2cnn(C3CCOCC3)c2)cnc1N)c1c(Cl)ccc(F)c1Cl (racemic)
[1]
  IC50: 3.49 µM
[2]
  IC50: 99 nM

## Cn1cc(-c2cnc(N)c(C(=O)NCc3c(F)ccc(Cl)c3Cl)c2)cn1
[1]
  IC50: 12.7 µM

## CC(c1c(Cl)ccc(F)c1Cl)n1cnc2ncc(-c3cnn(C4CCNCC4)c3)cc2c1=O (stereo not given)
[3]
  inhibition: 34.1%

## C[C@@H](Oc1cc(-c2cnn(C3CCNCC3)c2)cnc1N)c1c(Cl)ccc(F)c1Cl [CRIZOTINIB]
[1]
  IC50: 0.053 µM

## Cn1cc(-c2cnc(N)c(C(=O)NCc3c(F)ccc(F)c3Cl)c2)cn1
[1]
  IC50: 6.9 µM

## CC(NC(=O)c1cc(-c2ccc(OCC(=O)N3CCOCC3)cc2)cnc1N)c1c(Cl)ccc(F)c1Cl (stereo not given)
[1]
  IC50: 6.05 µM

## C[C@@H](NC(=O)c1cc(-c2cnn(C3CCOCC3)c2)cnc1N)c1c(Cl)ccc(F)c1Cl
[4]
  inhibition: 27.6%

## Cn1cc(-c2cnc(N)c(C(=O)NCc3ccc(F)c(F)c3)c2)cn1
[1]
  IC50: 14.6 µM

## CN(Cc1c(F)ccc(Cl)c1Cl)C(=O)c1cc(-c2cnn(C)c2)cnc1N
[4]
  inhibition: 13.1%

## CC(c1c(Cl)ccc(F)c1Cl)n1cnc2ncc(-c3cnn(C4CCN(C(=O)OC(C)(C)C)CC4)c3)cc2c1=O (stereo not given)
[3]
  inhibition: 28.9%

## CC(NC(=O)c1cc(-c2ccc3c(c2)CC(=O)N3)cnc1N)c1c(Cl)ccc(F)c1Cl (stereo not given)
[1]
  IC50: 17.8 µM

## Cn1cc(-c2cnc(N)c(C(=O)NCc3cc(F)ccc3F)c2)cn1
[1]
  IC50: 15 µM

## C[C@H](NC(=O)c1cc(-c2cnn(C3CCOCC3)c2)cnc1N)c1c(Cl)ccc(F)c1Cl
[5]
  inhibition: Active
[1]
  IC50: 1.22 µM
[6]
  inhibition: Dose-dependent effect
[7]
  IC50: 8.16 µM
[8]
  inhibition: Active
[9]
  IC50: > 10 µM
[10]
  IC50: > 10 µM
[11]
  IC50: 8.26 µM
[12]
  IC50: > 10 µM
[13]
  IC50: 6.18 µM
[14]
  IC50: > 10 µM
[15]
  IC50: > 10 µM
[16]
  IC50: > 10 µM
[17]
  IC50: > 10 µM
[18]
  IC50: > 10 µM
[19]
  IC50: 3.48 µM
[2]
  IC50: 22 nM
[20]
  IC50: 4.99 µM

## CC(NC(=O)c1cc(-c2cnn(C3CCNCC3)c2)cnc1N)c1c(Cl)ccc(F)c1Cl (stereo not given)
[1]
  IC50: 1.46 µM

## CN(Cc1c(F)ccc(F)c1Cl)C(=O)c1cc(-c2cnn(C)c2)cnc1N
[4]
  inhibition: 18.1%

## CC(NC(=O)c1cc(-c2cnn(C)c2)cnc1N)c1c(Cl)ccc(F)c1Cl (stereo not given)
[1]
  IC50: > 50 µM

## CN(Cc1c(F)ccc(Cl)c1F)C(=O)c1cc(-c2cnn(C)c2)cnc1N
[4]
  inhibition: 10.9%
